Assay results collected from several papers.
rep main protease: Replicase polyprotein 1ab, main protease (rep, Severe acute respiratory syndrome-related coronavirus, UniProt P0C6X7)
Melanocortin receptor 5: Melanocortin receptor 5 (Mus musculus, UniProt P41149)

Compound | target | assay | setting | endpoint | result
O=C(O)[C@H]1O[C@@H](Oc2cc3oc(-c4ccccc4)cc(=O)c3c(O)c2O)[C@H](O)[C@@H](O)[C@@H]1O | rep main protease | enzyme activity, inhibitor |  | IC50 | 101 µM
C[C@@H]1NC(=O)[C@H](CC(N)=O)NC(=O)[C@H](Cc2ccccc2)NC(=O)[C@H](Cc2cccc3ccccc23)NC(=O)[C@H](CCCNC(=N)N)NC(=O)[C@@H]2CCCN2C(=O)[C@H]2CCCN2C(=O)[C@H](Cc2ccccc2)NC1=O | Melanocortin receptor 5 | reporter gene, agonist |  | EC50 | > 100 µM
CN[C@]1(c2ccccc2Cl)CCCCC1=O | Ferritin light chain (FTL, Equus caballus, UniProt P02791) | cell-free assay, fluorescence |  | Kd | 42 µM
COc1ccc(-c2nsc(NC(=O)[C@@H]3C[C@H]3C)c2C)cc1 | Metabotropic glutamate receptor 1 (GRM1, Homo sapiens, UniProt Q13255) | calcium signal, antagonist |  | IC50 | 0.0089 µM
[Hg+2] | rep main protease | enzyme activity, inhibitor |  | Ki | 0.5 µM
O=C1c2c(O)cc(O)cc2O[C@H](c2cc(O)c(O)c(O)c2)[C@H]1O | rep main protease | enzyme activity, inhibitor |  | IC50 | 4.58 µM
C[C@@H]1NC(=O)[C@H](CCCN)NC(=O)[C@H](Cc2ccccc2)NC(=O)[C@H](Cc2ccccc2)NC(=O)[C@H](CCCNC(=N)N)NC(=O)[C@@H]2CCCN2C(=O)[C@H]2CCCN2C(=O)[C@H](Cc2ccccc2)NC1=O | Melanocortin receptor 5 | reporter gene, agonist |  | EC50 | > 100 µM
Clc1cccc(N2CCNCC2)c1Cl | Muscarinic acetylcholine receptor M4 (CHRM4, Homo sapiens, UniProt P08173) | ligand displacement, radioligand | cell membranes | Ki | > 63.1 µM
CN1CCC(C(c2ccccc2)c2ccccc2)CC1 | Histamine H1 receptor (HRH1, Homo sapiens, UniProt P35367) | cell-free assay, radioligand |  | Ki | 0.0251 µM
